Measurements from ChEMBL document CHEMBL1781959, “Synthesis and in vitro antitumor activity of substituted quinazoline and quinoxaline derivatives: search for anticancer agent” (Eur J Med Chem, 2011).

Tests used:
Assay type in all cases: functional
[1] = test system: MDA-MB-468; assay: Anticancer activity against human MDA-MB-468 cells assessed as cell growth promotion at 10^-5 M after 48 hrs by SRB assay relative to control
[2] = test system: UO-31; assay: Anticancer activity against human UO31 cells assessed as cell growth promotion at 10^-5 M after 48 hrs by SRB assay relative to control
[3] = test system: HCT-15; assay: Anticancer activity against human HCT15 cells assessed as cell growth promotion at 10^-5 M after 48 hrs by SRB assay relative to control
[4] = test system: A549; assay: Anticancer activity against human A549 cells assessed as cell growth promotion at 10^-5 M after 48 hrs by SRB assay relative to control
[5] = test system: T47D; assay: Anticancer activity against human T47D cells assessed as cell growth promotion at 10^-5 M after 48 hrs by SRB assay relative to control
[6] = test system: UACC-62; assay: Anticancer activity against human UACC62 cells assessed as cell growth promotion at 10^-5 M after 48 hrs by SRB assay relative to control
[7] = test system: PC-3; assay: Anticancer activity against human PC3 cells assessed as cell growth promotion at 10^-5 M after 48 hrs by SRB assay relative to control
[8] = test system: NCI-H23; assay: Anticancer activity against human NCI-H23 cells assessed as cell growth promotion at 10^-5 M after 48 hrs by SRB assay relative to control
[9] = test system: NCI-H460; assay: Anticancer activity against human NCI-H460 cells assessed as cell growth promotion at 10^-5 M after 48 hrs by SRB assay relative to control
[10] = test system: CCRF-CEM; assay: Anticancer activity against human CCRF-CEM cells assessed as cell growth promotion at 10^-5 M after 48 hrs by SRB assay relative to control
[11] = Anticancer activity against human Hs 578T cells assessed as cell growth promotion at 10^-5 M after 48 hrs by SRB assay relative to control
[12] = test system: OVCAR-8; assay: Anticancer activity against human OVCAR8 cells assessed as cell growth promotion at 10^-5 M after 48 hrs by SRB assay relative to control
[13] = test system: M14; assay: Anticancer activity against human M14 cells assessed as cell growth promotion at 10^-5 M after 48 hrs by SRB assay relative to control
[14] = test system: HT-29; assay: Anticancer activity against human HT-29 cells assessed as cell growth promotion at 10^-5 M after 48 hrs by SRB assay relative to control
[15] = test system: SF-539; assay: Anticancer activity against human SF539 cells assessed as cell growth promotion at 10^-5 M after 48 hrs by SRB assay relative to control
[16] = test system: TK-10; assay: Anticancer activity against human TK10 cells assessed as cell growth promotion at 10^-5 M after 48 hrs by SRB assay relative to control
[17] = test system: UACC-257; assay: Anticancer activity against human UACC257 cells assessed as cell growth promotion at 10^-5 M after 48 hrs by SRB assay relative to control
[18] = test system: NCI/ADR-RES; assay: Anticancer activity against human NCI/ADR-RES cells assessed as cell growth promotion at 10^-5 M after 48 hrs by SRB assay relative to control
[19] = test system: MOLT-4; assay: Anticancer activity against human MOLT4 cells assessed as cell growth promotion at 10^-5 M after 48 hrs by SRB assay relative to control
[20] = test system: A498; assay: Anticancer activity against human A498 cells assessed as cell growth promotion at 10^-5 M after 48 hrs by SRB assay relative to control
[21] = test system: MCF7; assay: Anticancer activity against human MCF7 cells assessed as cell growth promotion at 10^-5 M after 48 hrs by SRB assay relative to control
[22] = test system: SNB-19; assay: Anticancer activity against human SNB19 cells assessed as cell growth promotion at 10^-5 M after 48 hrs by SRB assay relative to control
[23] = test system: HCT-116; assay: Anticancer activity against human HCT116 cells assessed as cell growth promotion at 10^-5 M after 48 hrs by SRB assay relative to control
[24] = test system: HL-60(TB); assay: Anticancer activity against human HL-60(TB) cells assessed as cell growth promotion at 10^-5 M after 48 hrs by SRB assay relative to control
Outline: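 NCI-60 single-dose screen: compound at 10^-5 M, 48 h at 37 °C, 5% CO2; cells grown in RPMI 1640 with 5% FBS and 2 mM L-glutamine, pre-incubated 24 h before dosing. Adherent cells fixed with cold TCA; endpoint is sulforhodamine B protein staining. Percent growth of treated cells is reported relative to untreated control.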

[25] = test system: OVCAR-3; assay: Anticancer activity against human OVCAR3 cells assessed as cell growth promotion at 10^-5 M after 48 hrs by SRB assay relative to control
[26] = test system: SK-OV-3; assay: Anticancer activity against human SKOV3 cells assessed as cell growth promotion at 10^-5 M after 48 hrs by SRB assay relative to control
[27] = test system: SK-MEL-5; assay: Anticancer activity against human SK-MEL-5 cells assessed as cell growth promotion at 10^-5 M after 48 hrs by SRB assay relative to control
[28] = test system: LOX IMVI; assay: Anticancer activity against human LOXIMVI cells assessed as cell growth promotion at 10^-5 M after 48 hrs by SRB assay relative to control
[29] = test system: NCI-H226; assay: Anticancer activity against human NCI-H226 cells assessed as cell growth promotion at 10^-5 M after 48 hrs by SRB assay relative to control
[30] = test system: KM12; assay: Anticancer activity against human KM12 cells assessed as cell growth promotion at 10^-5 M after 48 hrs by SRB assay relative to control
[31] = test system: COLO 205; assay: Anticancer activity against human COLO205 cells assessed as cell growth promotion at 10^-5 M after 48 hrs by SRB assay relative to control
[32] = test system: ACHN; assay: Anticancer activity against human ACHN cells assessed as cell growth promotion at 10^-5 M after 48 hrs by SRB assay relative to control
[33] = test system: OVCAR-5; assay: Anticancer activity against human OVCAR5 cells assessed as cell growth promotion at 10^-5 M after 48 hrs by SRB assay relative to control
[34] = test system: SK-MEL-28; assay: Anticancer activity against human SK-MEL-28 cells assessed as cell growth promotion at 10^-5 M after 48 hrs by SRB assay relative to control
[35] = test system: NCI-H322M; assay: Anticancer activity against human NCI-H322M cells assessed as cell growth promotion at 10^-5 M after 48 hrs by SRB assay relative to control
[36] = test system: K562; assay: Anticancer activity against human K562 cells assessed as cell growth promotion at 10^-5 M after 48 hrs by SRB assay relative to control
[37] = test system: HOP-62; assay: Anticancer activity against human HOP62 cells assessed as cell growth promotion at 10^-5 M after 48 hrs by SRB assay relative to control
[38] = test system: MDA-MB-435; assay: Anticancer activity against human MDA-MB-435 cells assessed as cell growth promotion at 10^-5 M after 48 hrs by SRB assay relative to control

Q: Which results are given for `O=C(Nc1ccccc1C(=O)Nc1ccc(/C=C/c2ccc(Cl)cc2)cc1)c1ccco1`?
A: Activity [1]: 108%; Activity [2]: 83.88%; Activity [3]: 109%; Activity [4]: 102%; Activity [5]: 106%; Activity [6]: 101%; Activity [7]: 115%; Activity [8]: 95.98%; Activity [9]: 107%; Activity [10]: 103%; Activity [11]: 113%; Activity [12]: 100%; Activity [13]: 107%; Activity [14]: 103%; Activity [15]: 97.41%; Activity [16]: 127%; Activity [17]: 112%; Activity [18]: 104%; Activity [19]: 100%; Activity [20]: 69.42%; Activity [21]: 98.82%; Activity [22]: 107%; Activity [23]: 108%; Activity [24]: 96.67%; Activity [25]: 109%; Activity [26]: 116%; Activity [27]: 105%; Activity [28]: 94.63%; Activity [29]: 105%; Activity [30]: 110%; Activity [31]: 128%; Activity [32]: 100%; Activity [33]: 108%; Activity [34]: 111%; Activity [35]: 110%; Activity [36]: 95.66%; Activity [37]: 104%; Activity [38]: 101%

Q: With `O=c1c2ccccc2nc(-c2ccco2)n1/N=C/c1ccccc1Cl` as the molecule, how does the Activity [1] read?
A: Its Activity is 78.92%.

Q: What about the Activity [2] of the same molecule?
A: The Activity was 62.12%.

Q: What about the Activity [3] of the same molecule?
A: The Activity was 62.36%.

Q: And the Activity [4]?
A: The Activity was 38.12%.

Q: What about the Activity [5] of the same molecule?
A: The Activity was 62.59%.

Q: What about the Activity [6] of the same molecule?
A: The Activity was 62.82%.

Q: What about the Activity [7] of the same molecule?
A: Its Activity is 78.23%.

Q: And the Activity [8]?
A: The Activity was 64.87%.

Q: And the Activity [9]?
A: Its Activity is 28.38%.

Q: And the Activity [10]?
A: The Activity was 83.12%.

Q: What about the Activity [11] of the same molecule?
A: Its Activity is 83.85%.

Q: What about the Activity [12] of the same molecule?
A: Its Activity is 26.87%.

Q: What about the Activity [13] of the same molecule?
A: Its Activity is 87.98%.

Q: And the Activity [14]?
A: Its Activity is 52.78%.

Q: What about the Activity [15] of the same molecule?
A: Its Activity is 24.89%.

Q: And the Activity [16]?
A: The Activity was 73.98%.

Q: What about the Activity [17] of the same molecule?
A: Its Activity is 82.72%.

Q: And the Activity [18]?
A: The Activity was 12.24%.

Q: What about the Activity [19] of the same molecule?
A: The Activity was 99.12%.

Q: What about the Activity [20] of the same molecule?
A: Its Activity is 36.82%.

Q: And the Activity [21]?
A: Its Activity is 63.86%.

Q: What about the Activity [22] of the same molecule?
A: The Activity was 62.14%.

Q: And the Activity [23]?
A: The Activity was 24.88%.

Q: And the Activity [24]?
A: The Activity was 89.12%.

Q: And the Activity [25]?
A: Its Activity is 27.98%.

Q: And the Activity [26]?
A: Its Activity is 25.85%.

Q: What about the Activity [27] of the same molecule?
A: Its Activity is 48.82%.

Q: What about the Activity [28] of the same molecule?
A: The Activity was 34.24%.

Q: What about the Activity [29] of the same molecule?
A: Its Activity is 53.52%.

Q: And the Activity [30]?
A: The Activity was 26.67%.

Q: And the Activity [31]?
A: Its Activity is 32.76%.

Q: And the Activity [32]?
A: Its Activity is 23.89%.

Q: What about the Activity [33] of the same molecule?
A: The Activity was 37.89%.

Q: And the Activity [34]?
A: The Activity was 38.98%.

Q: What about the Activity [35] of the same molecule?
A: The Activity was 36.23%.

Q: What about the Activity [36] of the same molecule?
A: Its Activity is 101.3%.

Q: And the Activity [37]?
A: The Activity was -34.84%.

Q: What about the Activity [38] of the same molecule?
A: The Activity was 90.21%.

Q: Which Activity [1] does the source give for `O=C(Nc1ccccc1C(=O)Nc1ccc(/C=C/c2ccc(O)cc2)cc1)c1ccccc1` here?
A: Its Activity is 77.87%.

Q: And the Activity [2]?
A: The Activity was 39.29%.

Q: And the Activity [3]?
A: Its Activity is 57.75%.

Q: What about the Activity [4] of the same molecule?
A: The Activity was 75.71%.

Q: And the Activity [5]?
A: The Activity was 66.17%.

Q: And the Activity [6]?
A: The Activity was 40.16%.

Q: What about the Activity [7] of the same molecule?
A: Its Activity is 61.81%.

Q: And the Activity [8]?
A: Its Activity is 91.38%.

Q: And the Activity [9]?
A: Its Activity is 92.1%.

Q: And the Activity [10]?
A: The Activity was 40.37%.

Q: What about the Activity [11] of the same molecule?
A: Its Activity is 104%.

Q: What about the Activity [12] of the same molecule?
A: Its Activity is 86.46%.

Q: What about the Activity [13] of the same molecule?
A: The Activity was 81.74%.

Q: And the Activity [14]?
A: Its Activity is 97.64%.

Q: And the Activity [15]?
A: Its Activity is 81.74%.

Q: What about the Activity [16] of the same molecule?
A: The Activity was 100%.

Q: What about the Activity [17] of the same molecule?
A: The Activity was 94.49%.

Q: And the Activity [18]?
A: The Activity was 71.73%.

Q: What about the Activity [19] of the same molecule?
A: Its Activity is 44.21%.

Q: And the Activity [20]?
A: The Activity was 85.08%.

Q: And the Activity [21]?
A: The Activity was 77.81%.

Q: What about the Activity [22] of the same molecule?
A: Its Activity is 86.41%.

Q: And the Activity [23]?
A: Its Activity is 70.71%.

Q: And the Activity [24]?
A: The Activity was 50.34%.

Q: And the Activity [25]?
A: The Activity was 89.47%.

Q: And the Activity [26]?
A: The Activity was 92.69%.

Q: What about the Activity [27] of the same molecule?
A: Its Activity is 76.71%.

Q: And the Activity [28]?
A: The Activity was 69.03%.

Q: What about the Activity [29] of the same molecule?
A: Its Activity is 79.29%.

Q: What about the Activity [30] of the same molecule?
A: The Activity was 67.28%.

Q: What about the Activity [31] of the same molecule?
A: Its Activity is 101%.

Q: And the Activity [32]?
A: Its Activity is 58.96%.

Q: And the Activity [33]?
A: Its Activity is 96.06%.

Q: And the Activity [34]?
A: The Activity was 103%.

Q: And the Activity [35]?
A: Its Activity is 71.88%.

Q: What about the Activity [36] of the same molecule?
A: Its Activity is 40.21%.

Q: What about the Activity [37] of the same molecule?
A: Its Activity is 95.55%.

Q: And the Activity [38]?
A: Its Activity is 86.41%.
